Measurements as given in ChEMBL document CHEMBL4196108, “5-Aroylindoles Act as Selective Histone Deacetylase 6 Inhibitors Ameliorating Alzheimer's Disease Phenotypes” (J Med Chem, 2018).
Calls of active or inactive are those of the source. The calls are words filed in the database; no cut-off is given here.

Experiments:
Histone deacetylase 8 = biological target: T1, Histone deacetylase 8 (Homo sapiens, UniProt Q9BY41); experiment: Inhibition of human HDAC8 using RHKAcKAc peptide as substrate
T1 sequence (Q9BY41 whole entry): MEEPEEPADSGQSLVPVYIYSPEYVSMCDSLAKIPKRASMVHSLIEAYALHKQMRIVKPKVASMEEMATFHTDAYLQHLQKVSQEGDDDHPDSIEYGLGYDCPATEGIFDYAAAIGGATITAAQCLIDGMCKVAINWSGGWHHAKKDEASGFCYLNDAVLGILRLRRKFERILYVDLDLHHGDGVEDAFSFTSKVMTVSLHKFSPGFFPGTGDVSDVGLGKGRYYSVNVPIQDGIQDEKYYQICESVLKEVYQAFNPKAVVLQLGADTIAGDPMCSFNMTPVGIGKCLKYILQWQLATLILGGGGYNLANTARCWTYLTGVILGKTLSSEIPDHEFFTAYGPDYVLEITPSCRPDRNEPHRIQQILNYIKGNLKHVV

[1] = biological target: T2, Protein deacetylase HDAC6 (Homo sapiens) (UniProt Q9UBN7); experiment: Inhibition of HDAC6 in human SH-SY5Y cells transfected with pCAX FLAG APP and pRK5-EGFP-Tau P301L plasmids assessed as suppression of phosphorylated tau P301L mutant-induced apoptosis by measuring accumulation at sub-G1 phase at 1 uM after 24 hrs by propidium iodide staining-based flow cytometry (reference value: 22.01%); format: cell-based; parameters: scale not given: the % may be the effect or the level left
T2 sequence (whole entry): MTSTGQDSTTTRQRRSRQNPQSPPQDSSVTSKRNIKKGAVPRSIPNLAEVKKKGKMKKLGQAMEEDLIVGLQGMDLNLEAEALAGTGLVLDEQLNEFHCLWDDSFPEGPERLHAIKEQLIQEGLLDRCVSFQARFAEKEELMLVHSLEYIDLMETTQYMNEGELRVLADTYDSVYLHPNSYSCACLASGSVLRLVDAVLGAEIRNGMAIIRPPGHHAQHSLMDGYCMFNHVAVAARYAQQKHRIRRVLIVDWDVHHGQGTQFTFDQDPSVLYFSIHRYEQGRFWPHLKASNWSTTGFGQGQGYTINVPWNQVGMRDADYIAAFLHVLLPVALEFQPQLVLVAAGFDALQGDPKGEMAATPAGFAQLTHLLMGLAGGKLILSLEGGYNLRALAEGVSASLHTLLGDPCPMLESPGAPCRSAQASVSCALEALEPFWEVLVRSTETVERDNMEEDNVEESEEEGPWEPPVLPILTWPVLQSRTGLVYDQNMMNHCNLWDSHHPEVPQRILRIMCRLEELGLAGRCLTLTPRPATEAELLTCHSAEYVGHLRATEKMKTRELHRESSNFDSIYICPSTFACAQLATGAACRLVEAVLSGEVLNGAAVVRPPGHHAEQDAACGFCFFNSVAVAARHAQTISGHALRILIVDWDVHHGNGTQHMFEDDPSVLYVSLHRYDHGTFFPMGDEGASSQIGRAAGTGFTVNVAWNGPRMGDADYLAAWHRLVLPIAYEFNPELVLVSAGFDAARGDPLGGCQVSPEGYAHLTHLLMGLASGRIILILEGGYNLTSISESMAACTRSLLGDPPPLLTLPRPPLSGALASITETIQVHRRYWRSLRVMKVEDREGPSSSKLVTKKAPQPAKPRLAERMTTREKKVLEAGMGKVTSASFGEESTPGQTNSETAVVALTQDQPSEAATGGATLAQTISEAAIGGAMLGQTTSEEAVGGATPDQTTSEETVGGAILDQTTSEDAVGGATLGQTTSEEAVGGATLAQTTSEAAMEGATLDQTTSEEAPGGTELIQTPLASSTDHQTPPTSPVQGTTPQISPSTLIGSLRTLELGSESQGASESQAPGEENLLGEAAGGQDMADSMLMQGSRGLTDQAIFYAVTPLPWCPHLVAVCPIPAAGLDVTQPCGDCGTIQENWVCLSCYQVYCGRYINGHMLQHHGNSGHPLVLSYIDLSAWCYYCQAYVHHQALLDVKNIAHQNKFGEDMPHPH

[2] = Ratio of drug level in brain to plasma in Sprague-Dawley rat at 50 mg/kg, po after 1 hr; format: ADME, organism-based; details: read-out: BPR
Mus musculus = experiment: In vivo inhibition of HDAC6 in scopolamine-treated 3xTg-AD transgenic mouse brain hippocampal CA1 region assessed as increase in acetyl-alpha-tubulin level at 50 mg/kg, po by Western blot analysis; format: functional, organism-based
Method in brief: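 Female 3xTg-AD mice, fed standard diet to 6 months of age, then dosed orally at 50 or 100 mg/kg once daily for three months. Brains removed; hippocampal tissue lysates immunoblotted for acetyl-α-tubulin and phospho-tau Ser396 and Ser404. Mean ± STD; one-way ANOVA.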

IC50 (Histone deacetylase 8) [nM]	SMILES	Activity [1] [%]	Kp at 1 h [2]	inhibition (Mus musculus)
1060	O=C(NO)c1ccc(Cn2ccc3cc(C(=O)c4ccc(Cl)cc4)ccc32)cc1			
1240	O=C(NO)c1ccc(Cn2ccc3cc(C(=O)c4ccc(F)cc4)ccc32)cc1			

SMILES	IC50 (Histone deacetylase 8) [nM]	Activity [1] [%]	Kp at 1 h [2]	inhibition (Mus musculus)
COc1ccc(C(=O)c2ccc3c(ccn3Cc3ccc(C(=O)NO)cc3)c2)cc1	646	11.5	1.19	Active
